≈ marks a conversion by molar mass, not a printed value. A value given as a limit tells only on which side of the number the result lay.

Assay [1] has as its system KB. Put plainly: Cytotoxicity against human KB cells after 72 hrs. The note with it: read-out: ED50 (the source's name). Format: functional. Put shortly:
(§1)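 Methylene blue binding to fixed cell monolayers. 2880 cells/well seeded, 3 h later sample added; samples prepared at […], incubated 37 °C for 3 days. Absorbance read at 650 nm. ED50 is the concentration giving 50% reduction of absorbance versus untreated cells. Mitomycin as positive control.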

Assay [2] relates to WiDr. Put plainly: Cytotoxicity against human WiDr cells after 72 hrs. The following applies: for EC50: read-out: ED50 (the source's name). The class given is functional, cell-based. In short, it runs like this:
as §1

Assay [3] is described as follows: Cytotoxicity against human Hepa cells after 72 hrs. The note with it: read-out: ED50 (the source's name). Format: functional. In short, it runs like this: as §1

Turning to `C=C1[C@@H]2[C@H](OC(C)=O)OC=C([C@H](OC(C)=O)[C@@H](C=C(C)C)OC(C)=O)[C@H]2CC/C(C)=C/[C@@H](OC(=O)c2ccccc2)[C@H]1OC(=O)c1ccccc1`, the EC50 in assay [1], in assay [2] and in assay [3] was > 20 µg/mL each time.
In the case of `C=C1C(=O)[C@H](OC(=O)c2ccccc2)/C=C(\C)CC[C@@H]2C([C@H](OC(C)=O)[C@@H](C=C(C)C)OC(C)=O)=CO[C@@H](OC(C)=O)[C@@H]12`, the EC50 in assay [1], in assay [2] and in assay [3] was > 20 µg/mL each time.
By IC50 is commonly meant the point on the concentration scale where inhibition reaches its midpoint. A higher IC50 goes with a need for much substance. For `C=C1[C@@H]2[C@H](OC(C)=O)OC=C([C@H](OC(C)=O)[C@@H](C=C(C)C)OC(C)=O)[C@H]2CC/C(C)=C/[C@@H](OC(=O)c2ccccc2)[C@H]1O` [FLORXENILIDE A], the EC50 is > 20 µg/mL in assay [1], 2.73 µg/mL (≈ 4.58 µM) in assay [2] and > 20 µg/mL in assay [3]. The same compound gave an IC50 in assay [2] of 4.5 µM.
With `C=C1[C@@H]2[C@H](OC(C)=O)OC=C([C@H](OC(C)=O)[C@@H](C=C(C)C)OC(C)=O)[C@H]2CC[C@]2(C)O[C@H]2[C@@H](OC(=O)c2ccccc2)[C@H]1O` [FLORXENILIDE B], the values for the EC50 in assay [1], in assay [2] and in assay [3] were 11.4 µg/mL (≈ 18.6 µM), 1.88 µg/mL (≈ 3.07 µM) and 8.03 µg/mL (≈ 13.1 µM), respectively. In assay [2], this compound yielded an IC50 of 3.7 µM.
On to `CO[C@@]12CC[C@H](OC(C)=O)[C@@](C)(CC[C@@H]3/C(=C\C=C\C(C)(C)O)COC(=O)[C@H]31)C2` [FLORXENILIDE C MONOACETATE], for which the EC50 in assay [1], in assay [2] and in assay [3] was > 20 µg/mL each time.
Regarding `CO[C@@]12CC[C@H](O)[C@@](C)(CC[C@@H]3/C(=C\C=C\C(C)(C)O)COC(=O)[C@H]31)C2` [FLORXENILIDE C], the EC50 in assay [1], in assay [2] and in assay [3] was > 20 µg/mL each time.
Take `CO[C@@]12[C@H](COC(N)=O)C3=C(C(=O)C(C)=C(N)C3=O)N1C[C@@H]1N[C@@H]12` [MITOMYCIN]: the EC50 in assay [1] was found to be 0.56 µg/mL (≈ 1.67 µM); in assay [2], 0.35 µg/mL (≈ 1.05 µM); in assay [3], 0.04 µg/mL (≈ 0.12 µM).

The values above are taken from ChEMBL document CHEMBL1157331, “Xenicane-type diterpenes with cytotoxicity from Xenia florida” (J Nat Prod, 2006).
